Results on 18 compounds are retold here after ChEMBL document CHEMBL1932913, “Synthesis and antitumor evaluation of some new 1,3,4-oxadiazole-based heterocycles” (Eur J Med Chem, 2012).

The IC50 is the midpoint of a concentration-inhibition curve.

Structures are written as SMILES. In brackets after ≈: the same amount, converted by molar mass. Activity calls are given as the source filed them. The calls are words filed in the database; no cut-off is given here.

The subject of experiment [1] is WI-38. Description: Cytotoxicity against human WI38 cells after 96 hrs by MTT assay. In kind it is cell-based. Conditions: WI-38, 96 h. In short, it runs like this:
(§1)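 Cells from ATCC, batch cultured 10 d, seeded at 10 × 10³ cells/well in RPMI-1640 with fetal bovine serum, attached 24 h at 37 °C, 5% CO₂. Serum-free medium, then test samples at final 1000, 500, 200, 100, 50, 20, 10 (DMSO ≤1% v/v); 96 h incubation. Formazan read-out against untreated controls; 5-fluorouracil positive control; IC50 from dose–response curve.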

The test system of experiment [2] is Vero. The experiment can be described thus: Cytotoxicity against african green monkey Vero cells after 96 hrs by MTT assay. As to conditions: Chlorocebus sabaeus. In kind it is cell-based. In outline: as §1
Experiment [3] has as its system HepG2. The experiment can be described thus: Cytotoxicity against human HepG2 cells after 96 hrs by MTT assay. Conditions: HepG2, 96 h. In kind it is functional, cell-based. In short, it runs like this: as §1
For orientation: Formazan colour is commonly taken as a measure of viable cells.

Experiment [4] deals with MCF7. Description: Cytotoxicity against human MCF7 cells after 96 hrs by MTT assay. In kind it is functional, cell-based. As to conditions: MCF7, 96 h. In outline: as §1
Experiment [5] deals with Nucleic Acid. The experiment can be described thus: Protection against bleomycin-iron complex-induced DNA damage using EDTA after 1 hr by thiobarbituric acid method. In kind it is nucleic-acid assay. In outline:
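Bleomycin DNA-damage assay, 1.0 ml final: DNA 0.2 mg/ml, bleomycin 0.05 mg/ml, FeCl₃ 0.025 mM, MgCl₂ 5 mM, KH₂PO₄–KOH pH 7.0 30 mM, sample 0.1 mg/ml in MeOH (ascorbic acid 0.24 mM reference). 37 °C for 1 h; stopped with EDTA; TBA plus HCl, 80 °C 15 min; absorbance read. Three experiments, mean ± S.E.M.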

On to `N#C/C(=C/c1cn(-c2ccccc2)nc1-c1ccccc1)c1nnc(NC(=O)c2ccccc2)o1`, for which the IC50 in experiment [1] is 24.1 µg/mL (≈ 52.6 µM); in experiment [2] it was 39.6 µg/mL (≈ 86.4 µM); in experiment [3], 38.1 µg/mL (≈ 83.1 µM); in experiment [4], 37.4 µg/mL (≈ 81.6 µM).

For `CC1=CS/C(=C(\C#N)c2nnc(NC(=O)c3ccccc3)o2)N1c1ccccc1`, the IC50 in experiment [1] amounted to 17.3 µg/mL (≈ 43.1 µM); in experiment [2] it was 15.8 µg/mL (≈ 39.4 µM); in experiment [3] it was 12.4 µg/mL (≈ 30.9 µM); in experiment [4], 25.8 µg/mL (≈ 64.3 µM). Besides, in experiment [5], the result was Active.

For the compound `Nc1c(C(=O)c2ccccc2)sc(Nc2ccccc2)c1-c1nnc(NC(=O)c2ccccc2)o1`, the half-maximal inhibitory concentration (IC50) was 89.6 µg/mL (≈ 186 µM) in experiment [1], 101 µg/mL (≈ 209 µM) in experiment [2], 90.7 µg/mL (≈ 188 µM) in experiment [3] and 100 µg/mL (≈ 209 µM) in experiment [4].

As to `COc1ccc(/C=C(/C#N)c2nnc(NC(=O)c3ccccc3)o2)cc1`, the IC50 stood at 71.2 µg/mL (≈ 206 µM) in experiment [1], 95.6 µg/mL (≈ 276 µM) in experiment [2], 69.5 µg/mL (≈ 201 µM) in experiment [3] and 49.9 µg/mL (≈ 144 µM) in experiment [4].

As to `N#C/C(c1nnc(NC(=O)c2ccccc2)o1)=c1\sc(=O)/c(=C/c2cn(-c3ccccc3)nc2-c2ccccc2)n1-c1ccccc1`, the IC50 in experiment [1] came to 340 µg/mL (≈ 537 µM); in experiment [2], 257 µg/mL (≈ 405 µM); in experiment [3] it was 250 µg/mL (≈ 395 µM); in experiment [4], 411 µg/mL (≈ 648 µM).

As to `O=C(Nc1nnc(-c2nc3ccc4ccccc4c3oc2=O)o1)c1ccccc1`, the concentration for half-maximal inhibition (IC50) was 90.9 µg/mL (≈ 237 µM) in experiment [1], 95.4 µg/mL (≈ 248 µM) in experiment [2], 111 µg/mL (≈ 290 µM) in experiment [3] and 96.9 µg/mL (≈ 252 µM) in experiment [4].

In the case of `NC1=Nn2c(nnc2NC(=O)c2ccccc2)C1`, the IC50 in experiment [1] came out at 65 µg/mL (≈ 268 µM); in experiment [2] it was 69.8 µg/mL (≈ 288 µM); in experiment [3] it was 65.6 µg/mL (≈ 271 µM); in experiment [4], 66.8 µg/mL (≈ 276 µM).

Consider `N#C/C(=C(\S)Nc1ccccc1)c1nnc(NC(=O)c2ccccc2)o1`, for which the IC50 was determined as 84.6 µg/mL (≈ 233 µM) in experiment [1], 82.4 µg/mL (≈ 227 µM) in experiment [2], 100 µg/mL (≈ 276 µM) in experiment [3] and 77.5 µg/mL (≈ 213 µM) in experiment [4].

`CS/C(Nc1ccccc1)=C(\C#N)c1nnc(NC(=O)c2ccccc2)o1`: the half-maximal inhibitory concentration (IC50) was 98.7 µg/mL (≈ 262 µM) in experiment [1], 132 µg/mL (≈ 351 µM) in experiment [2], 125 µg/mL (≈ 332 µM) in experiment [3] and 107 µg/mL (≈ 284 µM) in experiment [4].

Consider `Nc1nn(-c2ccccc2)c(Nc2ccccc2)c1-c1nnc(NC(=O)c2ccccc2)o1`, for which the IC50 came out at 90.5 µg/mL (≈ 207 µM) in experiment [1], 98.8 µg/mL (≈ 226 µM) in experiment [2], 98.7 µg/mL (≈ 226 µM) in experiment [3] and 99.1 µg/mL (≈ 227 µM) in experiment [4].

For `Cc1c(/C=c2/c(=O)s/c(=C(\C#N)c3nnc(NC(=O)c4ccccc4)o3)n2-c2ccccc2)c(=O)n(-c2ccccc2)n1C`, the IC50 in experiment [1] came to 175 µg/mL (≈ 291 µM); in experiment [2], 170 µg/mL (≈ 282 µM); in experiment [3], 146 µg/mL (≈ 242 µM); in experiment [4], 167 µg/mL (≈ 277 µM).

In the case of `O=C(Nc1nnc(-c2cc3ccccc3oc2=O)o1)c1ccccc1`, the IC50 came out at 35.8 µg/mL (≈ 107 µM) in experiment [1], 34.5 µg/mL (≈ 104 µM) in experiment [2], 35.6 µg/mL (≈ 107 µM) in experiment [3] and 32.6 µg/mL (≈ 97.8 µM) in experiment [4].

On to `Nc1n[nH]c(Nc2ccccc2)c1-c1nnc(NC(=O)c2ccccc2)o1`, for which the IC50 turned out to be 38.4 µg/mL (≈ 106 µM) in experiment [1], 36.3 µg/mL (≈ 100 µM) in experiment [2], 33.7 µg/mL (≈ 93.3 µM) in experiment [3] and 38.3 µg/mL (≈ 106 µM) in experiment [4].

In the case of `O=C(Nc1nnc(-c2nc3c(ccc4ccccc43)oc2=O)o1)c1ccccc1`, the IC50 in experiment [1] came to 181 µg/mL (≈ 470 µM); in experiment [2] it was 189 µg/mL (≈ 492 µM); in experiment [3] it was 190 µg/mL (≈ 494 µM); in experiment [4] it was 222 µg/mL (≈ 577 µM).

Take `O=c1[nH]cc(F)c(=O)[nH]1` [FLUOROURACIL]: in experiment [1], 3.2 µg/mL (≈ 24.6 µM) corresponded to half-maximal inhibition (IC50).

In the case of `CC(=O)c1sc(Nc2ccccc2)c(-c2nnc(NC(=O)c3ccccc3)o2)c1N`, the IC50 in experiment [1] was 84.6 µg/mL (≈ 202 µM); in experiment [2], 76.4 µg/mL (≈ 182 µM); in experiment [3], 70.2 µg/mL (≈ 167 µM); in experiment [4] it was 75.5 µg/mL (≈ 180 µM).

In the case of `N#C/C(=C1\SC(=O)CN1c1ccccc1)c1nnc(NC(=O)c2ccccc2)o1`, the IC50 in experiment [1] was found to be 52.4 µg/mL (≈ 130 µM); in experiment [2] it was 50.3 µg/mL (≈ 125 µM); in experiment [3], 51.2 µg/mL (≈ 127 µM); in experiment [4], 69.2 µg/mL (≈ 172 µM).

In the case of `N#CCc1nnc(NC(=O)c2ccccc2)o1`, the IC50 is 24.4 µg/mL (≈ 107 µM) in experiment [1], 30.3 µg/mL (≈ 133 µM) in experiment [2], 21.2 µg/mL (≈ 92.9 µM) in experiment [3] and 39.2 µg/mL (≈ 172 µM) in experiment [4]. Further, the result in experiment [5] was Active.
